Laboratory results: ChEMBL document CHEMBL1142703, “Novel ligands for the chemokine receptor-3 (CCR3): a receptor-modeling study based on 5D-QSAR” (J Med Chem, 2005)

Target: T1, C-C chemokine receptor type 3 (Homo sapiens, UniProt P51677)
T1 sequence (P51677 whole entry): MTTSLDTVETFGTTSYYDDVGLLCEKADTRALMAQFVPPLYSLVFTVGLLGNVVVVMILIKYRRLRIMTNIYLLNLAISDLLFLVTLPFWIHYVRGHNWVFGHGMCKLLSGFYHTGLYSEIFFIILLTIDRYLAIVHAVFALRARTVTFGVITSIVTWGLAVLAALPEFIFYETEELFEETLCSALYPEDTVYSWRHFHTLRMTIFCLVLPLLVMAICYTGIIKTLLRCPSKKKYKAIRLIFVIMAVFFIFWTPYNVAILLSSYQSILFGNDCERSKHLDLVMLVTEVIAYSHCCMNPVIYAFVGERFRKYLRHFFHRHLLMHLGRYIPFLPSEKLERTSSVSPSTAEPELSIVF
Experiment: Inhibition of [125I]eotaxin-1 binding to human chemokine receptor (hCCR3-C1)
Method in brief: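 K562 leukemia myelogenic blast cells transfected with human CCR3 (hCCR3-C1). Binding of the radioligand 125I-eotaxin-1 was measured in a scintillation proximity format. Controls: specific binding with no displacer added, and nonspecific binding with unlabeled eotaxin or test compound added. Bound radioactivity was counted by scintillation. Ki was obtained by iterative fitting of the data to a law-of-mass-action model.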

Ki	Structure (SMILES)
932 nM	O=C(NCC(c1ccc(C(F)(F)F)cc1)N1CCN(C2CCCCC2)CC1)Nc1cc(Cl)cc(Cl)c1 (stereo not given)
832 nM	CC(C)(C)c1ccc(CCNCC(c2ccc(C(F)(F)F)cc2)N2CCN(C3CCCCC3)CC2)cc1 (stereo not given)
987 nM	CN(C)c1ccc(C(CNC(=O)Nc2cc(Cl)cc(Cl)c2)N2CCN(C3CCCCC3)CC2)cc1 (stereo not given)
5180 nM	CN1CCN(C(CNC(=O)Nc2cc(Cl)cc(Cl)c2)c2ccc(C(F)(F)F)cc2)CC1 (stereo not given)
7750 nM	CN1CCN(C(CNC(=O)Nc2ccc(F)cc2)c2ccc(N(C)C)cc2)CC1 (stereo not given)
5380 nM	COc1ccccc1C(CNC(=O)Nc1ccc(F)cc1)N1CCN(C2CCCCC2)CC1 (stereo not given)
8020 nM	Cc1ccc(NC(=O)NCC(c2ccccc2)N2CCN(c3ccccc3)CC2)cc1 (stereo not given)
895 nM	Fc1ccc(CCNCC(c2ccc(C(F)(F)F)cc2)N2CCN(C3CCCCC3)CC2)cc1 (stereo not given)
1070 nM	Cc1ccc(NC(=O)NCC(c2ccc(C(F)(F)F)cc2)N2CCN(C3CCCCC3)CC2)cc1 (stereo not given)
1110 nM	O=C(NCC(c1ccc(C(F)(F)F)cc1)N1CCN(C2CCCCC2)CC1)Nc1ccc(F)cc1 (stereo not given)
14800 nM	COc1ccc(NC(=O)NCC(c2ccc(C(F)(F)F)cc2)N2CCN(c3ccccc3)CC2)cc1 (stereo not given)
605 nM	CN(C)c1ccc(CCNCC(c2ccc(C(F)(F)F)cc2)N2CCN(c3ccccc3)CC2)cc1 (stereo not given)
5550 nM	O=C(NCC(c1ccccc1)N1CCN(c2ccccc2)CC1)Nc1ccc(F)cc1 (stereo not given)
10700 nM	Cc1ccc(NC(=O)NCC(c2ccc(C(F)(F)F)cc2)N2CCN(C)CC2)cc1 (stereo not given)
40200 nM	COc1ccc(C(CNC(=O)Cc2ccccc2)N2CCN(c3ccccc3)CC2)cc1 (stereo not given)
1980 nM	COc1ccc(NC(=O)NCC(c2ccc(C(C)(C)C)cc2)N2CCN(C3CCCCC3)CC2)cc1 (stereo not given)
429 nM	CC(C)CC(CNC(=O)Nc1ccc(Cl)cc1)N1CCN(C2CCCCC2)CC1 (stereo not given)
1670 nM	CN(C)c1ccc(C(CNCCc2ccc(C(F)(F)F)cc2)N2CCN(c3ccccc3)CC2)cc1 (stereo not given)

Ki	Structure (SMILES)
50 nM	COc1ccc(C(CNCCc2cc(C)cc(C)c2)N2CCN(C3CCCCC3)CC2)cc1 (stereo not given)
1460 nM	O=C(NCC(c1ccccc1)N1CCN(C2CCCCC2)CC1)Nc1ccc(C(F)(F)F)cc1 (stereo not given)
1200 nM	Fc1ccc(CCNCC(c2ccc(C(F)(F)F)cc2)N2CCN(c3ccccc3)CC2)cc1 (stereo not given)
6000 nM	COc1ccccc1CC(=O)NCC(c1ccccc1OC)N1CCN(c2ccccc2)CC1 (stereo not given)
10300 nM	CC(C)(C)c1ccc(C(CNC(=O)Cc2ccc(C(F)(F)F)cc2)N2CCN(C3CCCCC3)CC2)cc1 (stereo not given)
517 nM	Cc1cc(C)cc(CCNCC(c2ccc(-c3ccccc3)cc2)N2CCN(C3CCCCC3)CC2)c1 (stereo not given)
313 nM	Cc1cc(C)cc(NC(=O)NCC(CC(C)C)N2CCN(c3ccc(Cl)c(Cl)c3)CC2)c1 (stereo not given)
326 nM	Cc1cc(C)cc(NC(=O)NCC(c2ccc(-c3ccccc3)cc2)N2CCN(C3CCCCC3)CC2)c1 (stereo not given)
597 nM	COc1ccc(C(CNCCc2ccc(C)cc2)N2CCN(c3ccccc3)CC2)cc1 (stereo not given)
11200 nM	CC(C)(C)c1ccc(C(CNC(=O)Cc2ccccc2)N2CCN(c3ccccc3)CC2)cc1 (stereo not given)
488 nM	COc1ccccc1CCNCC(c1ccc(C(C)(C)C)cc1)N1CCN(c2ccccc2)CC1 (stereo not given)
929 nM	COc1ccc(C(CNCCc2ccc(C(F)(F)F)cc2)N2CCN(C3CCCCC3)CC2)cc1 (stereo not given)
1580 nM	COc1ccccc1CCNCC(c1ccccc1OC)N1CCN(c2ccccc2)CC1 (stereo not given)
350 nM	CC(C)(C)c1ccc(C(CNCCc2ccccc2)N2CCN(C3CCCCC3)CC2)cc1 (stereo not given)
477 nM	COc1ccc(CCNCC(c2ccc(C(F)(F)F)cc2)N2CCN(C3CCCCC3)CC2)cc1 (stereo not given)
34900 nM	CN(C)c1ccc(C(CNC(=O)Cc2ccc(C(F)(F)F)cc2)N2CCN(c3ccccc3)CC2)cc1 (stereo not given)
296 nM	CC(C)CC(CNC(=O)Nc1cc(Cl)cc(Cl)c1)N1CCN(C2CCCCC2)CC1 (stereo not given)
393 nM	COc1ccc(CCNCC(c2ccc(C(F)(F)F)cc2)N2CCN(c3ccccc3)CC2)cc1 (stereo not given)

Further lines, the molecule ahead of its results:

Structure (SMILES)	Ki
COc1ccc(C(CNC(=O)Nc2cc(Cl)cc(Cl)c2)N2CCN(C3CCCCC3)CC2)cc1 (stereo not given)	830 nM
CN(C)c1ccc(CCNCC(c2ccc(C(C)(C)C)cc2)N2CCN(C3CCCCC3)CC2)cc1 (stereo not given)	312 nM
CC(C)(C)c1ccc(C(CNC(=O)Nc2ccc(F)cc2)N2CCN(C3CCCCC3)CC2)cc1 (stereo not given)	1120 nM
COc1ccc(C(CNCCc2ccc(C(C)(C)C)cc2)N2CCN(C3CCCCC3)CC2)cc1 (stereo not given)	629 nM
CN1CCN(C(CNC(=O)Nc2cc(Cl)cc(Cl)c2)c2ccc(N(C)C)cc2)CC1 (stereo not given)	3810 nM
COc1ccc(C(CNC(=O)Nc2ccc(F)cc2)N2CCN(C3CCCCC3)CC2)cc1 (stereo not given)	1030 nM
O=C(Cc1cc(Cl)cc(Cl)c1)NCC(c1ccccc1)N1CCN(C2CCCCC2)CC1 (stereo not given)	62500 nM
COc1ccccc1NC(=O)NCC(c1ccc(C(F)(F)F)cc1)N1CCN(C)CC1 (stereo not given)	3350 nM
FC(F)(F)c1ccc(C(CNCCc2cc(Cl)cc(Cl)c2)N2CCN(C3CCCCC3)CC2)cc1 (stereo not given)	129 nM
COc1ccc(CCNCC(c2ccc(C(C)(C)C)cc2)N2CCN(c3ccccc3)CC2)cc1 (stereo not given)	768 nM
CN(C)c1ccc(CCNCC(c2ccccc2)N2CCN(c3ccccc3)CC2)cc1 (stereo not given)	1770 nM
COc1ccc(C(CNCCc2ccc(C)cc2)N2CCN(C3CCCCC3)CC2)cc1 (stereo not given)	914 nM
COc1ccc(NC(=O)NCC(c2ccc(C(F)(F)F)cc2)N2CCN(C3CCCCC3)CC2)cc1 (stereo not given)	1710 nM
Cc1ccc(CCNCC(c2ccc(C(F)(F)F)cc2)N2CCN(C3CCCCC3)CC2)cc1 (stereo not given)	545 nM
COc1ccccc1CCNCC(c1ccc(C(F)(F)F)cc1)N1CCN(C2CCCCC2)CC1 (stereo not given)	118 nM
COc1ccc(NC(=O)NCC(c2ccccc2OC)N2CCN(C3CCCCC3)CC2)cc1 (stereo not given)	10500 nM
O=C(NCC(c1ccccc1)N1CCN(C2CCCCC2)CC1)Nc1cc(Cl)cc(Cl)c1 (stereo not given)	1250 nM
CC(C)(C)c1ccc(C(CNCCc2cc(Cl)cc(Cl)c2)N2CCN(C3CCCCC3)CC2)cc1 (stereo not given)	224 nM
CC(C)(C)c1ccc(CCNCC(c2ccc(C(C)(C)C)cc2)N2CCN(C3CCCCC3)CC2)cc1 (stereo not given)	349 nM
CN(C)c1ccc(CCNCC(c2ccc(C(F)(F)F)cc2)N2CCN(C3CCCCC3)CC2)cc1 (stereo not given)	1080 nM
COc1ccc(C(CNC(=O)Nc2ccc(C(C)(C)C)cc2)N2CCN(C3CCCCC3)CC2)cc1 (stereo not given)	910 nM
O=C(NCC(c1ccc(C(F)(F)F)cc1)N1CCN(C2CCCCC2)CC1)Nc1ccc(C(F)(F)F)cc1 (stereo not given)	1310 nM
O=C(NCC(c1ccccc1)N1CCN(C2CCCCC2)CC1)Nc1ccc(F)cc1 (stereo not given)	6360 nM
FC(F)(F)c1ccc(CCNCC(c2ccccc2)N2CCN(C3CCCCC3)CC2)cc1 (stereo not given)	1310 nM
COc1ccccc1C(CNC(=O)Nc1cc(Cl)cc(Cl)c1)N1CCN(C2CCCCC2)CC1 (stereo not given)	897 nM
Cc1ccc(CC(=O)NCC(c2ccccc2)N2CCN(c3ccccc3)CC2)cc1 (stereo not given)	26900 nM
Cc1ccc(NC(=O)NCC(c2ccccc2)N2CCN(C3CCCCC3)CC2)cc1 (stereo not given)	5390 nM

Structure (SMILES)	Ki
FC(F)(F)c1ccc(C(CNCCc2ccccc2)N2CCN(C3CCCCC3)CC2)cc1 (stereo not given)	484 nM
COc1ccc(CCNCC(c2ccc(C(C)(C)C)cc2)N2CCN(C3CCCCC3)CC2)cc1 (stereo not given)	346 nM
Cc1ccc(CCNCC(c2ccc(N(C)C)cc2)N2CCN(c3ccccc3)CC2)cc1 (stereo not given)	435 nM
CN1CCN(C(CNCCc2ccccc2)c2ccccc2)CC1 (stereo not given)	21800 nM
COc1ccc(C(CNCCc2ccc(F)cc2)N2CCN(C)CC2)cc1 (stereo not given)	11700 nM
O=C(NCC(c1ccc(C(F)(F)F)cc1)N1CCN(C2CCCCC2)CC1)Nc1ccccc1 (stereo not given)	479 nM
CC(C)(C)c1ccc(C(CNCCc2ccc(C(F)(F)F)cc2)N2CCN(C3CCCCC3)CC2)cc1 (stereo not given)	231 nM
CN(C)c1ccc(NC(=O)NCC(c2ccc(C(C)(C)C)cc2)N2CCN(C3CCCCC3)CC2)cc1 (stereo not given)	1720 nM
CC(C)(C)c1ccc(C(CNC(=O)Nc2ccccc2)N2CCN(C3CCCCC3)CC2)cc1 (stereo not given)	1130 nM
COc1ccccc1CCNCC(c1ccc(C(C)(C)C)cc1)N1CCN(C2CCCCC2)CC1 (stereo not given)	216 nM
CN1CCN(C(CNCCc2ccc(C(F)(F)F)cc2)c2ccccc2)CC1 (stereo not given)	8970 nM
Cc1ccc(NC(=O)NCC(CC(C)C)N2CCN(c3ccc(Cl)c(Cl)c3)CC2)cc1 (stereo not given)	179 nM
COc1ccc(NC(=O)NCC(c2ccccc2)N2CCN(C3CCCCC3)CC2)cc1 (stereo not given)	9830 nM
Cc1ccc(NC(=O)NCC(c2ccc(-c3ccccc3)cc2)N2CCN(C3CCCCC3)CC2)cc1 (stereo not given)	316 nM
COc1ccc(C(CNCCc2cc(Cl)cc(Cl)c2)N2CCN(C3CCCCC3)CC2)cc1 (stereo not given)	62 nM
COc1ccccc1C(CNCCc1cc(Cl)cc(Cl)c1)N1CCN(C2CCCCC2)CC1 (stereo not given)	344 nM
CN1CCN(C(CNCCc2ccccc2)c2ccc(C(F)(F)F)cc2)CC1 (stereo not given)	4730 nM
Clc1cc(Cl)cc(CCNCC(c2ccccc2)N2CCN(C3CCCCC3)CC2)c1 (stereo not given)	80 nM
CC(C)(C)c1ccc(NC(=O)NCC(c2ccc(C(C)(C)C)cc2)N2CCN(C3CCCCC3)CC2)cc1 (stereo not given)	2050 nM
COc1ccc(C(CNC(=O)Nc2ccc(C(F)(F)F)cc2)N2CCN(C3CCCCC3)CC2)cc1 (stereo not given)	1530 nM
COc1ccccc1C(CNC(=O)Nc1ccc(C)cc1)N1CCN(c2ccccc2)CC1 (stereo not given)	3540 nM
COc1ccc(C(CNCCc2ccccc2)N2CCN(C3CCCCC3)CC2)cc1 (stereo not given)	1040 nM
COc1ccccc1CC(=O)NCC(c1ccc(C(C)(C)C)cc1)N1CCN(c2ccccc2)CC1 (stereo not given)	8850 nM
FC(F)(F)c1ccc(CCNCC(c2ccc(C(F)(F)F)cc2)N2CCN(C3CCCCC3)CC2)cc1 (stereo not given)	782 nM
CC(C)(C)c1ccc(C(CNC(=O)Nc2ccc(C(F)(F)F)cc2)N2CCN(C3CCCCC3)CC2)cc1 (stereo not given)	972 nM
COc1ccccc1NC(=O)NCC(c1ccc(C(F)(F)F)cc1)N1CCN(C2CCCCC2)CC1 (stereo not given)	3650 nM
COc1ccc(C(CNC(=O)Nc2ccc(C)cc2)N2CCN(C3CCCCC3)CC2)cc1 (stereo not given)	2250 nM
